The source made the active and inactive calls. The rule behind the calls is not given here.
Experiments:
Bos taurus = species on record: Bos taurus; assay: Inhibition of bovine lung sGC using GTP as substrate assessed as inhibition of NO-stimulated cGMP formation at 100 uM preincubated with protein followed by NO addition measured after 2 mins by radioimmunoassay relative to control
How it was run: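 Purified bovine lung sGC (5 ng/ml) in 50 mM Tris, 0.3 mM MgCl, 100 μM EGTA, 0.045% BSA, 1000 units/mL SOD, pH 7.4, with 1 mM MgGTP at 37 °C. Compound (100 μM) added before DEA/NO (30 nM). Reaction ran 2 min, then aliquots were boiled in 50 mM Tris/4 mM EDTA. cGMP was quantified by [3H] radioimmunoassay.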

[1] = molecular target: Soluble guanylate cyclase (Homo sapiens) (UniProt Q02153+O75343+P33402+Q02108); assay: Binding affinity to human recombinant sGC catalytic subunit by surface plasmon resonance analysis; type: protein-complex assay
[2] = molecular target: T1, Adenylate cyclase (Homo sapiens) (UniProt Q8NFM4+O60503+Q08828+P40145+O60266+O95622+O43306+Q08462+P51828); assay: Inhibition of adenylyl cyclase (unknown origin); type: protein assay
Rattus norvegicus = species on record: Rattus norvegicus; assay: Inhibition of sGC in rat cerebellar slices assessed as inhibition of NMDA-induced cGMP production at 100 uM preincubated for 10 mins followed by phosphodiesterase inhibitor IBMX addition by radioimmunoassay
How it was run: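 Sagittal cerebellar slices 0.4 mm thick were cut from 10-day-old rats. Antagonists were added 10 min before IBMX (1 mM, 10 min preincubation). Slices were inactivated in boiling Tris–HCl (50 mM, pH 7.5) with EDTA (4 mM) and sonicated. Protein was measured by bicinchoninic acid and cGMP by radioimmunoassay.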

[3] = molecular target: T1, Adenylate cyclase (Homo sapiens); assay: Inhibition of forskolin-stimulated adenylyl cyclase (unknown origin)

For `COc1ccc(Nc2nc3ccc([N+](=O)[O-])cc3nc2Nc2ccc(OC)cc2)cc1`, the inhibition (Bos taurus) was “inactive”.

In the case of `Oc1ccc(Nc2nc3ccc(Cl)cc3nc2Nc2ccc(O)cc2)cc1`, the inhibition (Bos taurus) is reported as “inactive”.

For `CC(=O)Nc1ccc(Nc2nc3ccc([N+](=O)[O-])cc3nc2Nc2ccc(NC(C)=O)cc2)cc1`, the inhibition (Bos taurus) was “inactive”.

In the case of `O=[N+]([O-])c1ccc2nc(Nc3ccc(F)cc3)c(Nc3ccc(F)cc3)nc2c1`, the inhibition (Bos taurus) is reported as “inactive”.

`CNC(=O)c1ccc2nc(Nc3cccc(O)c3)c(Nc3cccc(O)c3)nc2c1` gave an RU [1] of 9.6.

With `Oc1cccc(Nc2nc3ccc(Cl)cc3nc2Nc2cccc(O)c2)c1` the inhibition (Bos taurus) was “inactive”.

For `O=[N+]([O-])c1ccc2nc(Nc3ccc(O)cc3)c(Nc3ccc(O)cc3)nc2c1`, the inhibition [2] was “inactive”, the inhibition (Rattus norvegicus) was “Active” and the inhibition [3] was “inactive”.

With `N#Cc1ccc2nc(Nc3cccc(O)c3)c(Nc3cccc(O)c3)nc2c1` the inhibition (Bos taurus) was “inactive”.

With `Nc1ccc2nc(Nc3ccc(O)cc3)c(Nc3ccc(O)cc3)nc2c1` the inhibition (Bos taurus) was “inactive”.

`CC(=O)Nc1cccc(Nc2nc3ccc([N+](=O)[O-])cc3nc2Nc2cccc(NC(C)=O)c2)c1` was tested, and the inhibition (Bos taurus) was “inactive”.

For `N#Cc1ccc2nc(Nc3ccc(O)cc3)c(Nc3ccc(O)cc3)nc2c1`, the inhibition (Bos taurus) was “inactive”.

— ChEMBL document CHEMBL3603751, “A new small molecule inhibitor of soluble guanylate cyclase” (Bioorg Med Chem, 2015)
